From the RNAGym collection of RNA variant scans (doi:10.1126/science.aae0568)
Variants at the floor of the assay were thinned out.

B1: tRNA (parent)
chain: GUUCCGUUGGCGUAAUGGUAACGCGUCUCCCUCCUAAGGAGAAGACUGCGGGUUCGAGUCCCGUACGGAACG

Variants of: B1
Assay: yeast fitness relative to wild type (ratio to wild type); higher = fitter; tRNA-Arg(CCU), competitive growth, 37 C, YPD
Summary of the method: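 Variants of the tRNA-Arg(CCU) gene were chemically synthesised with a 3% per-site mutation rate across 69 sites and placed at the native genomic locus in Saccharomyces cerevisiae. Six parallel replicates of the pooled strains were competed in YPD at 37°C for 24 hours, and gene amplicons from the start and end populations were read by 100-nucleotide paired-end sequencing. Darwinian fitness relative to wild type was derived from changes in genotype frequencies. Genotypes required ≥ 100 starting reads, and estimates < 0.5 were set to 0.5.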
In the case of GAUCCGUUGGCGUGAUGGUAACGCGUCUCCCUCCUAUGGAGAAGACUGCGGGUACGAGUCCCGUACGGAACG [U2A A14G A37U U54A], the yeast fitness is reported as ≤ 0.5. In the case of GAUCCGUUGGCGUAAUGGUCACGCGUCUCCCUCCUAAGGAGAAGACUGCGGGUUCGAGUCCCGUACGGCACG [U2A A20C A69C], the yeast fitness is reported as 0.78. In the case of GAUCCGUUGGCGUAGUGGUAACGCGUCUCCGUCCUAAGGUGAAGACUGCGGGUUCGAGUGCCGUACAGAACG [U2A A15G C31G A40U C60G G67A], the yeast fitness is reported as ≤ 0.5. In the case of GAUCCGUUGGCGUAAUGGUUACGCGUCUCCCUCAUAAGGAGAAGACUGCGGGUUCGAGUCUCGUUCGGAACG [U2A A20U C34A C61U A65U], the yeast fitness is reported as ≤ 0.5. With GAUCCGUUGGCGUACUGGUAACGCGUCUCCCUCCUAAGGAGAAGACUGCGGGUUCGACUCCCGUACGGAACG [U2A A15C G58C] the yeast fitness was ≤ 0.5. In the case of GAUCCGUUGGCGUCAUGGUAACGCGUCUCCCUCCUAAGGAGAAGACUCCGGGUUCGAGUCCCGUACGGAACG [U2A A14C G48C], the yeast fitness is reported as ≤ 0.5. In the case of GAUCCGUUGGCGUAAUGGUACCGCGUCUCCGUCCUAAGGAGACGACUGCGGGUUCGAGUCCCGUACGGAACG [U2A A21C C31G A43C], the yeast fitness is reported as ≤ 0.5. In the case of GAUCCGUUGGCGUAAUGGUGACGCGUCUCCCUCAUAAGGAGAAGACUGUGGGUUCGAGUCCCGUACGGAACG [U2A A20G C34A C49U], the yeast fitness is reported as ≤ 0.5. For GAUCCGUUGGCGUAAUGGUACCGAGUCUCCCUACUAAGGAGAAGACUCCGGGUUCGAGUCCCGUACGGAACG [U2A A21C C24A C33A G48C], the yeast fitness was ≤ 0.5. Work on GAUCCGUUGGCGUAAUGGUGACGCGUCUCCCUCCUAAGGAGAAGACUGUGGGUUCGAGUCCCGUACGGAACG [U2A A20G C49U] yielded a yeast fitness of 0.605. For GAUCCGUUGGCGUAAUGGUAACGCGUCUCCCUCCUAAGGAGCAGACUGCGGGUUCGAGUCCCGUACGGAACG [U2A A42C], the yeast fitness was 0.818. For GAUCCGUUGGCGUAAUGGUACCGCGUCUUCCUCCUAAGGAGAAGACUGCGAGUUCGAGUCCCGUACGGAACG [U2A A21C C29U G51A], the yeast fitness was 0.574. In the case of GAUCCGUUGGCGUCAUGGUAACGCGUCUCUCUCGUAAGGAGAAGACUGCGGGUUCGAGUCCCGUACGGAACG [U2A A14C C30U C34G], the yeast fitness is reported as ≤ 0.5. GAUCCGUUGGCGUAAUGGUGACGCGUCUCCCUCCUAAGGAGAAGACUGCGGGUUCGAGUCCCGUACGGCACG [U2A A20G A69C] gave a yeast fitness of 0.688. Variant GAUCCGUUGGCGUAAUGGUAACGCGUCUCCCUCCUAAGGGGAAGACUGCGGGUUCGAGUCCCGUACGGAACG [U2A A40G] has a yeast fitness of 0.932. For GAUCCGUUGGCGUAUUCGUAACGCGUCUCCCUCCUAAGGAGAAGACUGCGAGUUCGAGUCCCGUACGGAACG [U2A A15U G17C G51A], the yeast fitness was ≤ 0.5. In the case of GAUCCGUUGGCGUAAUGGUAACGCGUCUCCCUCCUCAGGAGAAGCCUGCGGGUUGGAGUCCAGUACGAAACG [U2A A36C A45C C55G C62A G68A], the yeast fitness is reported as ≤ 0.5. In the case of GAUCCGUUGGCGUAAUGGUAACGCGUCUCCCUCCUACGGAGAAGACUGCGGGUUCGCGUUCCGUACGGAACG [U2A A37C A57C C60U], the yeast fitness is reported as ≤ 0.5. With GAUCCGUUGGCGUAAUGGUAUCGCGUCUCCCUCCUAAGGAGAAGACUGCAGGUUCGAGUCCCGUACGGAACG [U2A A21U G50A] the yeast fitness was ≤ 0.5. For GAUCCGUUGGCGUCAUGGUAACGCGUCUCCCUCCUAAGGAGAAGACUGCAGGUUCGAGUCCCCUACGGAACG [U2A A14C G50A G63C], the yeast fitness was ≤ 0.5. Work on GAUCCGUUGGCGUCAUGGUGACGCGUCUCCCUCCUGAGGAGAAGACUGCGGGUUUGAGUCCCGUACGCAACG [U2A A14C A20G A36G C55U G68C] yielded a yeast fitness of 0.595. Work on GAUCCGUUGGCGUAAUGGUAUCGCGUCUCCCUCCUAAGGAGAAGACUGCGGGUACCAGUCCCGUACGGAACG [U2A A21U U54A G56C] yielded a yeast fitness of 0.646. For GAUCCGUUGGCGUAAUGGUAACGCGUCUCCCUCCUAGGGAGAAGACUGCGGGUUCGAGUCCCGUACGGAACG [U2A A37G], the yeast fitness was 0.659. Variant GAUCCGUUGGCGUUAUGGUAACGUGUCUCCCGCCUAAGGAGAAGACUGCGGGUUCGAGUCCCGUACGGAACG [U2A A14U C24U U32G] has a yeast fitness of 0.672. GAUCCGUUGGCGUGAUGGUAACGCCUCUCCCUCCUAAGGAGAAGACCCCGGGUUCGAGUCCCGUACGGAACG [U2A A14G G25C U47C G48C] gave a yeast fitness of 0.573. With GAUCCGUUGGCGUAGUGGUAACGCGUCUCCCUCCUAUGGAGAAGACUGGGGGUUCGAGUCCCGUACGGAACG [U2A A15G A37U C49G] the yeast fitness was ≤ 0.5. With GAUCCGUUGGCGUAGUGGUAACGCGUCUUCCUCCUAAGGAAAAGACUGCGGGUUCGAGUCCCGUACGGAACG [U2A A15G C29U G41A] the yeast fitness was ≤ 0.5. For GAUCCGUUGGCGUAAUGGUAGCGCGUCUUCCUCCUAAGGUGAAGACUGCGGGUUCGAGUCCCAUACGGUACG [U2A A21G C29U A40U G63A A69U], the yeast fitness was ≤ 0.5. In the case of GAUCCGUUGGCGUUAUGGUAGCGCGUCUCCCUCCUAAGGAGAAGAGUGCGGGUUCGUGUCCCGUAUGGAACG [U2A A14U A21G C46G A57U C66U], the yeast fitness is reported as 0.56. In the case of GAUCCGUUGGCGUACUGGUAACGCGUCUCCCUCCUAAGGAGAAGACUGCGGGUUCGAGUCCCGUACGGCACG [U2A A15C A69C], the yeast fitness is reported as ≤ 0.5. With GAUCCGUUGGCGUCAUGGUAACGCGUCUCUCUCGUAAGGAGAAGUCUGCGGGUUCGAGUCCCGUACGGAACG [U2A A14C C30U C34G A45U] the yeast fitness was ≤ 0.5. With GAUCCGUUGGCGUAAUGGUCACGCGUUUCCCUCCUAAGGAGAAGACUGCGGGUUCGACUCCCGUACGGCACG [U2A A20C C27U G58C A69C] the yeast fitness was ≤ 0.5. With GAUCCGUUGGCGUAAUGGUCACGCGUCUCCCUCCUAAGGAGAAGACUCCGGGUUCGAGUCCCGUACCGAACG [U2A A20C G48C G67C] the yeast fitness was ≤ 0.5. GAUCCGUUGGCGUAAUGGUAACGCGUCUCCCUCCUAAGGUGAAGACUACGGGUUCGAGUCCCGUACGGAACG [U2A A40U G48A] gave a yeast fitness of 0.681. In the case of GAUCCGUUGGCGUAAUGGUGACGGGUCUCGCUCCUAAGGAGAAGACUGCGGGUUCGAGUCCCGUACGGAACG [U2A A20G C24G C30G], the yeast fitness is reported as ≤ 0.5. Work on GAUCCGUUGGCGUAAUGGUUACGCGUCUCCCUCCUAAGGAGAAGACUGCGGGAUCGAGUACCGUACGGAACG [U2A A20U U53A C60A] yielded a yeast fitness of 0.558. GAUCCGUUGGCGUAAUGGUAACGCGUCUCCCUCCUCAGGAGAAGACUGCGGGUUCGAGUCCCGUACGGAACG [U2A A36C] gave a yeast fitness of 0.518.
